Experimental data as given in ChEMBL document CHEMBL1136894, “New antituberculotics originated from salicylanilides with promising in vitro activity against atypical mycobacterial strains” (Bioorg Med Chem, 2009).
Converted amounts (≈) assume the structure as drawn.

Assays:
[1] = test system: Mycobacterium tuberculosis; assay: Antimycobacterial activity against Mycobacterium tuberculosis CNCTC My 331/88 after 14 days; assay type: functional; details: CNCTC My 331/88, 336 h
Procedure, shortened: (§1)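 Broth dilution in Sula semisynthetic medium, compounds added as DMSO solutions at 250, 125, 62, 32, 16, 8, 4, 2 and 1. Strains came from the Czech National Collection of Type Cultures; the M. tuberculosis inoculum was diluted 10^-3. Cultures were incubated at 37 °C, and MIC was read after 7, 14 and 21 days.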

Mycobacterium kansasii [2] = assay: Antimycobacterial activity against Mycobacterium kansasii isolate 6509/96 after 7 days; assay type: functional; details: isolate 6509/96, 168 h
Procedure, shortened: (§2)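 Compounds were added as DMSO solutions to Sula semisynthetic medium at 250, 125, 62, 32, 16, 8, 4, 2 and 1 µmol/L. Two M. kansasii strains were used: CNCTC My 235/80 and clinical isolate 6509/96, each with strain dilution 10^-4. Incubation was at 37 °C, and MIC was read at 7, 14 and 21 days.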

Mycobacterium kansasii [3] = assay: Antimycobacterial activity against Mycobacterium kansasii CNCTC My 235/80 after 14 days; assay type: functional; details: CNCTC My 235/80, 336 h; procedure, shortened: as §2
Mycobacterium kansasii [4] = assay: Antimycobacterial activity against Mycobacterium kansasii isolate 6509/96 after 14 days; assay type: functional; details: isolate 6509/96, 336 h; procedure, shortened: as §2
Mycobacterium kansasii [5] = assay: Antimycobacterial activity against Mycobacterium kansasii CNCTC My 235/80 after 21 days; assay type: functional; details: CNCTC My 235/80, 504 h; procedure, shortened: as §2
HCT-8 = assay: Cytotoxicity against human HCT8 cells after 72 hrs by XTT assay; assay type: functional, cell-based; details: HCT-8, 72 h
Procedure, shortened: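 HCT-8 cells were grown in EMEM with 5% FBS at 37 °C under 5% CO2. They were harvested with trypsin, seeded at 2 × 10^5 cells/mL and left 24 h. Medium was then replaced with compound in DMSO. DMSO-only wells served as the viability control and 20% DMSO as the cytotoxic control. Reagent was added for 4 h and absorbance read at 450 nm. Triplicates; EC50 reported.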

[6] = Lipophilicity, log K by HPLC; assay type: physicochemical
Procedure, shortened: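 Capacity factors k were measured by RP-HPLC and log k was calculated from them.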

[7] = test system: Mycobacterium tuberculosis; assay: Antimycobacterial activity against Mycobacterium tuberculosis CNCTC My 331/88 after 21 days; assay type: functional; details: CNCTC My 331/88, 504 h; procedure, shortened: as §1
Mycobacterium avium [8] = assay: Antimycobacterial activity against Mycobacterium avium CNCTC My 330/88 after 14 days; assay type: functional; details: CNCTC My 330/88, 336 h; procedure, shortened: as §1
[9] = Stability assessed as half life in phosphate buffer at pH 7.4 by UV-visible spectroscopy; assay type: physicochemical
Procedure, shortened: (§3)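 Compound in methanolic solution (10 or 20 µL) was added to tempered 7 × 10^-2 M phosphate buffer (2 mL) at pH 7.4 or 5.5, 37 °C. The absorbance decrease at 224 nm was followed by UV/vis.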

[10] = Selectivity index, ratio of EC50 for human HCT8 cells to MIC for Mycobacterium tuberculosis CNCTC My 331/88; assay type: functional, HCT-8
Procedure, shortened: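 SI is EC50 in HCT-8 cells divided by the M. tuberculosis MIC. HCT-8 cells were grown in EMEM with 5% FBS at 37 °C under 5% CO₂, trypsinised and seeded at 2 × 10⁵ cells/mL. After 24 h the medium was replaced with compound in DMSO. Controls were DMSO alone and 20% DMSO. Absorbance was read at 450 nm 4 h after reagent addition, in triplicate.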

Mycobacterium kansasii [11] = assay: Antimycobacterial activity against Mycobacterium kansasii CNCTC My 235/80 after 7 days; assay type: functional; details: CNCTC My 235/80, 168 h; procedure, shortened: as §2
Mycobacterium kansasii [12] = assay: Antimycobacterial activity against Mycobacterium kansasii isolate 6509/96 after 21 days; assay type: functional; details: isolate 6509/96, 504 h; procedure, shortened: as §2
[13] = Stability assessed as half life in phosphate buffer at pH 5.5 by UV-visible spectroscopy; assay type: physicochemical; procedure, shortened: as §3
Mycobacterium avium [14] = assay: Antimycobacterial activity against Mycobacterium avium CNCTC My 330/88 after 21 days; assay type: functional; details: CNCTC My 330/88, 504 h; procedure, shortened: as §1

With `O=C(N[C@H](Cc1ccccc1)C(=O)Oc1cc(Cl)ccc1C(=O)Nc1ccc(Cl)cc1)OCc1ccccc1` the MIC [1] was 4 µM (≈ 2.25 µg/mL), the MIC (Mycobacterium kansasii [2]) was 4 µM (≈ 2.25 µg/mL) and the MIC (Mycobacterium kansasii [3]) was 8 µM (≈ 4.51 µg/mL). It also gave an MIC (Mycobacterium kansasii [4]) of 8 µM (≈ 4.51 µg/mL), an MIC (Mycobacterium kansasii [5]) of 8 µM (≈ 4.51 µg/mL) and an EC50 (HCT-8) of 104 µM. The “log K” value [6] was 1.0315, the MIC [7] was 4 µM (≈ 2.25 µg/mL) and the MIC (Mycobacterium avium [8]) was 8 µM (≈ 4.51 µg/mL). For the same compound, the half-life [9] was 22.1 min, the Ratio [10] was 26.05 and the MIC (Mycobacterium kansasii [11]) was 4 µM (≈ 2.25 µg/mL). For the same compound, the MIC (Mycobacterium kansasii [12]) was 8 µM (≈ 4.51 µg/mL), the half-life [13] was 17.9 min and the MIC (Mycobacterium avium [14]) was 8 µM (≈ 4.51 µg/mL).
`CC(C)[C@H](NC(=O)OCc1ccccc1)C(=O)Oc1ccc(Cl)cc1C(=O)Nc1ccc(Br)cc1` gave an MIC [1] of 4 µM (≈ 2.24 µg/mL), an MIC (Mycobacterium kansasii [2]) of 8 µM (≈ 4.48 µg/mL) and an MIC (Mycobacterium kansasii [3]) of 8 µM (≈ 4.48 µg/mL). For the same compound, the MIC (Mycobacterium kansasii [4]) was 8 µM (≈ 4.48 µg/mL), the MIC (Mycobacterium kansasii [5]) was 8 µM (≈ 4.48 µg/mL) and the EC50 (HCT-8) was 122 µM. For the same compound, the “log K” value [6] was 0.9803, the MIC [7] was 4 µM (≈ 2.24 µg/mL) and the MIC (Mycobacterium avium [8]) was 8 µM (≈ 4.48 µg/mL). The half-life [9] was 14.8 min, the Ratio [10] was 16.74 and the MIC (Mycobacterium kansasii [11]) was 4 µM (≈ 2.24 µg/mL). For the same compound, the MIC (Mycobacterium kansasii [12]) was 8 µM (≈ 4.48 µg/mL), the half-life [13] was 14.3 min and the MIC (Mycobacterium avium [14]) was 16 µM (≈ 8.96 µg/mL).
